Test [1] concerns the target T1, N‐terminal PAS domain from XC_2579 (Tk 4, residues 1 to 165) (Xanthomonas campestris pv. campestris, UniProt Q8PA41).
T1 sequence (Q8PA41 14-178): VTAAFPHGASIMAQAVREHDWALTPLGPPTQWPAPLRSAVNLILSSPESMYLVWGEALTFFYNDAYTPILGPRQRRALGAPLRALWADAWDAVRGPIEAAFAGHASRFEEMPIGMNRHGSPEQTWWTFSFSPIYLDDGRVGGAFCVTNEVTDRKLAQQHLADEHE
The test can be described thus: Isothermal titration calorimetry of DSF and structural analogues binding to Tk 4. The following applies: ITC; for △H: change in enthalpy upon binding; for △S (cal mol^−1 per degree): change in entropy upon binding. Summed up:
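His6-tagged XC_2579 PAS domain construct (Tk 4) expressed in E. coli BL21(DE3) with 0.25 mM IPTG at 37°C for 1 h. Purified by Ni2+ affinity; tag cleaved with HRV 3C protease. Heats corrected against buffer control; one-site fit for Kd, ΔH, ΔS. Repeated at least twice.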
A general note: In ITC the heat of successive injections is recorded.

For test [2], the system named is Tk2 (XC_2579 amino acid residues 530–955). The test is described as follows: Isothermal titration calorimetry of DSF binding to truncation Tk 2. Set-up: species or system Xanthomonas campestris pv. campestris. The following applies: ITC, Tk2, in words.
Test [3] has as its system XC_0107 gfp fusion. The test can be described thus: XC_0107 gfp reporter fusion expression induced by DSF. It is filed as cell-based, Xanthomonas campestris. Conditions: rpfFC strain carrying reporter; 50 μM synthetic DSF, 14 h. (In general: Differential scanning fluorimetry follows unfolding on heating by fluorescence.)
Test [4] has as its target T2, Tk 3 (XC_2579 amino residues 1 to 240) (Xanthomonas campestris pv. campestris, UniProt Q8PA41).
T2 sequence (Q8PA41 14-253): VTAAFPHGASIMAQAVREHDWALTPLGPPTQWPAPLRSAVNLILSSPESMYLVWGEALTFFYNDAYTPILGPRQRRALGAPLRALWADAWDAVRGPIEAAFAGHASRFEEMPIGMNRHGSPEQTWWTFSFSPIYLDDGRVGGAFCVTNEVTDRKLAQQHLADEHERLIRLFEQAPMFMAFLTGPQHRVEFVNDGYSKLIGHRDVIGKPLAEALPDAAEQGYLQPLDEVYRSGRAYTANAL
The test can be described thus: Isothermal titration calorimetry of DSF binding to truncation Tk 3. Conditions: ITC, Tk 3, in words.

Test [5] addresses T3, Tk 1 (XC_2579 N‐terminal amino acid residues 1 to 360) (Xanthomonas campestris pv. campestris, UniProt Q8PA41).
T3 sequence (Q8PA41 14-373): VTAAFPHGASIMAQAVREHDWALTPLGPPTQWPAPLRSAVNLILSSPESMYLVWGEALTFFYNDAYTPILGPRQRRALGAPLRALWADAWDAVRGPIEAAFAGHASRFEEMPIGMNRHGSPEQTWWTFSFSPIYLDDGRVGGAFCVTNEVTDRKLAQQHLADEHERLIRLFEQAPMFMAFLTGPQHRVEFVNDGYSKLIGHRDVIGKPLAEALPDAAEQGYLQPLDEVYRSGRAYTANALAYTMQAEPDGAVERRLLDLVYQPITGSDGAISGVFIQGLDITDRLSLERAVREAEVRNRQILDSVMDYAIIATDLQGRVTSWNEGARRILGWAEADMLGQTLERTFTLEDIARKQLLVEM
The test can be described thus: Isothermal titration calorimetry of DSF binding to truncation Tk 1. Conditions: ITC, Tk 1, in words.

Test [6] concerns the target T4, full‐length XC_2579 protein (RpfS) (Xanthomonas campestris pv. campestris, UniProt Q8PA41).
T4 sequence (Q8PA41 14-968): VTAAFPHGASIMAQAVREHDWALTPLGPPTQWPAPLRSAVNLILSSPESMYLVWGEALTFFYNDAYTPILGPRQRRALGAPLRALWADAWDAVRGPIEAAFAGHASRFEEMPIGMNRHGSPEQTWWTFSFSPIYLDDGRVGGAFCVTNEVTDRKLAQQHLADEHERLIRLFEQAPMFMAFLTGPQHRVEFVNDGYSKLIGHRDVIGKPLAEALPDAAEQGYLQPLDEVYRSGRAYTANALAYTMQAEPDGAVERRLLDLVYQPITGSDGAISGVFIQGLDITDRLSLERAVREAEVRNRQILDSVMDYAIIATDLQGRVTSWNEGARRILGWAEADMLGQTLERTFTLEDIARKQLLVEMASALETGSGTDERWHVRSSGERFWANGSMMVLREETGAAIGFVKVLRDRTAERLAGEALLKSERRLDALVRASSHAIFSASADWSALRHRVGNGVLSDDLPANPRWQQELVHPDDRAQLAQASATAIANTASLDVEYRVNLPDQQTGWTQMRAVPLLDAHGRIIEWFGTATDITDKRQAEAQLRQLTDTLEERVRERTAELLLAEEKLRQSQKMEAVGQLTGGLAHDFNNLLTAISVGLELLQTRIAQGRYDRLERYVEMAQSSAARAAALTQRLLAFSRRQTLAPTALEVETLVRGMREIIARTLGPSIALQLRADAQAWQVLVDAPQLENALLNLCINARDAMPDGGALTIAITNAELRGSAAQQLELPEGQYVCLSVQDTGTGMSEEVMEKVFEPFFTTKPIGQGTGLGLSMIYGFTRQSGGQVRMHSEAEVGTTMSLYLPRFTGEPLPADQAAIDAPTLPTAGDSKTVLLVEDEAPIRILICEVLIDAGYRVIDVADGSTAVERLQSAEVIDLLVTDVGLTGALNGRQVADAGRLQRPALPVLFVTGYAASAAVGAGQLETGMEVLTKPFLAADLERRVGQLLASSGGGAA
The test is described as follows: Isothermal titration calorimetry of DSF binding to full-length XC_2579.

In test [7] the test system is PAS domain of Mycobacterium tuberculosis Rv1364c. The following applies: ref King‐Scott et al., 2011, cited from earlier work; for binding to PAS domain: in words.
Where [8] appears, read: Kd (M), Tk 4, higher concentrations of analogues used to estimate Kd.

The text below walks through data of publication PMC4159695 (Molecular Microbiology, 2014).

Molecules are shown by their SMILES.

As a reminder, the Kd is the free concentration of one partner at which half of the binding sites on the other are occupied at equilibrium, for simple one-to-one binding.

On to `CC(C)CCCCCCCCCC(=O)O` [11‐methyl‐dodecanoic acid], for which the Kd in test [1] (setting [8]) is 0.0069 M; in test [1] (Kd, Tk 4), over 0.001 M.
For the molecule `CC(C)CCCCCCC/C=C\C(=O)O` [DSF, cis‐11‐methyl‐2‐dodecenoic acid], the DSF binding entry is recorded as “no binding was detected” in test [2]; “High affinity DSF binding” in test [4]; “High affinity DSF binding” in test [1] (Tk 4, in words); “bound DSF with high affinity” in test [5]. For the same molecule, the “expression of GFP (XC_0107 gfp reporter)” value in test [3] is reported as “activated”. Also, the “△H” value in test [1] (Tk 4) is -1.60 kcal/mol. Besides, the “△S (cal mol^−1 per degree)” value in test [1] (Tk 4) turned out to be 59.73 cal mol^−1 per degree. In test [6], this molecule gave a dissociation constant Kd of 1.4 µM.
With `CCCCCCCCCCCC(=O)O` [Dodecanoic acid], the Kd is 0.0149 M in test [1] (setting [8]) and over 0.001 M in test [1] (Kd, Tk 4).
Regarding `CCCCCC/C=C\CCCCCCCC(=O)O` [Palmitoleic acid], in test [7], the “binding to PAS domain” value was “bind”.
`CCCCCCCCC/C=C\C(=O)O` [cis‐2‐dodecenoic acid (BDSF), cis‐2‐dodecenoic acid]: in test [1] (Tk 4), the “△H” value is -1.21 kcal/mol and the “△S (cal mol^−1 per degree)” value is 58.05 cal mol^−1 per degree. Besides, in test [1] (setting [8]), the Kd is 7.1e-06 M. This molecule also had a Kd in test [1] (Kd, Tk 4, PBS buffer at 25°C) of 7e-06 M.
With `CCCCCCCC/C=C\CCCCCCCC(=O)O` [oleic acid], the “binding to PAS domain” value in test [7] is recorded as “bind”.
`CCCCCCCCCCCCCCCC(=O)O` [palmitic acid]: the “affinity relative to palmitoleic acid (times lower)” value in test [7] is reported as 100 times.
For the molecule `CC(C)CCCCCCC/C=C/C(=O)O` [trans‐11‐methyl‐2‐dodecenoic acid], the Kd in test [1] (setting [8]) was 0.00113 M; in test [1] (Kd, Tk 4), over 0.001 M.
